Results taken from ChEMBL document CHEMBL1137781, “Synthesis and preclinical evaluation of novel PET probes for P-glycoprotein function and expression” (J Med Chem, 2009).

Legend:
Conditions in all cases: in vivo
Kidney = assay: Biodistribution in Wistar rat kidney at 40+/-4 MBq, iv after 80 mins; assay type: ADME, organism-based
In short: (§1)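 Male Wistar rats (12 h light/dark, chow ad libitum) were fitted with a femoral arterial cannula under isoflurane. They were pretreated via tail vein with saline, cyclosporin A (50 mg/kg), or nonradioactive tracer compound (15 mg/kg; 10 mg/mL in saline with 35% ethanol). The 11C tracer was then given via penile vein, followed by 76 min microPET. Animals were then terminated; excised tissues were weighed and gamma-counted with decay correction. Values are SUVs (tissue MBq/g × body weight g / injected MBq).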

[1] = Biodistribution in 50 mg/kg cyclosporin A pretreated Wistar rat frontal cortex at 27+/-2 MBq, iv after 80 mins; assay type: ADME, organism-based; set-up: dose 50 mg/kg, route intravenous
[2] = Biodistribution in Wistar rat trachea at 40+/-4 MBq, iv after 80 mins; assay type: ADME, organism-based
[3] = Biodistribution in Wistar rat medulla at 40+/-4 MBq, iv after 80 mins; assay type: ADME, organism-based, Medulla of organ; in short: as §1
Brain [4] = assay: Biodistribution in 50 mg/kg cyclosporin A pretreated Wistar rat brain at 27+/-2 MBq, iv after 25 mins; assay type: ADME, organism-based; set-up: dose 50 mg/kg, route intravenous
In short: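 Male Wistar rats pretreated with saline or cyclosporin A (50 mg/kg, tail vein), then given the [11C] tracer via penile vein. Dynamic microPET with a whole-brain 3D ROI. SUV read from the time-activity curve at 25 min, assuming 1 g/mL tissue density. Mean ± SEM.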

Liver [5] = assay: Biodistribution in Wistar rat liver at 40+/-4 MBq, iv after 80 mins; assay type: ADME, organism-based; in short: as §1
Duodenum [6] = assay: Biodistribution in Wistar rat duodenum at 40+/-4 MBq, iv after 80 mins; assay type: ADME, organism-based; in short: as §1
Muscle tissue = assay: Biodistribution in 50 mg/kg cyclosporin A pretreated Wistar rat muscle at 27+/-2 MBq, iv after 80 mins; assay type: ADME, organism-based; set-up: dose 50 mg/kg, route intravenous
Plasma = assay: Biodistribution in 50 mg/kg cyclosporin A pretreated Wistar rat plasma at 27+/-2 MBq, iv after 80 mins; assay type: ADME, organism-based; set-up: dose 50 mg/kg, route intravenous
[7] = Biodistribution in Wistar rat red blood cells at 40+/-4 MBq, iv after 80 mins; assay type: ADME, organism-based, Erythrocyte
[8] = Biodistribution in Wistar rat fat at 40+/-4 MBq, iv after 80 mins; assay type: ADME, organism-based, Adipose tissue; in short: as §1
[9] = Biodistribution in 50 mg/kg cyclosporin A pretreated Wistar rat fat at 27+/-2 MBq, iv after 80 mins; assay type: ADME, organism-based, Adipose tissue; set-up: dose 50 mg/kg, route intravenous
In short: (§2)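 Male Wistar rats pretreated via tail vein with saline or cyclosporin A (50 mg/kg, commercial solution), then given the [11C] tracer via penile vein. After microPET scanning the anesthetized rats were killed. Tissues were excised and weighed, and blood was centrifuged into plasma and cells. γ counting with decay correction. Results as SUV (tissue MBq/g × body weight/injected dose).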

Brain [10] = assay: Biodistribution in Wistar rat brain at 40+/-4 MBq, iv after 25 mins; assay type: ADME, organism-based
Hippocampus [11] = assay: Biodistribution in 50 mg/kg cyclosporin A pretreated Wistar rat hippocampus at 27+/-2 MBq, iv after 80 mins; assay type: ADME, organism-based; set-up: dose 50 mg/kg, route intravenous
Liver [12] = assay: Biodistribution in 50 mg/kg cyclosporin A pretreated Wistar rat liver at 27+/-2 MBq, iv after 80 mins; assay type: ADME, organism-based; set-up: dose 50 mg/kg, route intravenous
Cerebellum [13] = assay: Biodistribution in 50 mg/kg cyclosporin A pretreated Wistar rat cerebellum at 27+/-2 MBq, iv after 80 mins; assay type: ADME, organism-based; set-up: dose 50 mg/kg, route intravenous; in short: as §2
Hippocampus [14] = assay: Biodistribution in Wistar rat hippocampus at 40+/-4 MBq, iv after 80 mins; assay type: ADME, organism-based; in short: as §1
[15] = Biodistribution in 50 mg/kg cyclosporin A pretreated Wistar rat red blood cells at 27+/-2 MBq, iv after 80 mins; assay type: ADME, organism-based, Erythrocyte; set-up: dose 50 mg/kg, route intravenous
Pons = assay: Biodistribution in 50 mg/kg cyclosporin A pretreated Wistar rat pons at 27+/-2 MBq, iv after 80 mins; assay type: ADME, organism-based; set-up: dose 50 mg/kg, route intravenous
[16] = Biodistribution in Wistar rat frontal cortex at 40+/-4 MBq, iv after 80 mins; assay type: ADME, organism-based; in short: as §1
[17] = Biodistribution in Wistar rat bulbus olfactorius at 40+/-4 MBq, iv after 80 mins; assay type: ADME, organism-based, Olfactory bulb
Duodenum [18] = assay: Biodistribution in 50 mg/kg cyclosporin A pretreated Wistar rat duodenum at 27+/-2 MBq, iv after 80 mins; assay type: ADME, organism-based; set-up: dose 50 mg/kg, route intravenous; in short: as §2
Cerebellum [19] = assay: Biodistribution in Wistar rat cerebellum at 40+/-4 MBq, iv after 80 mins; assay type: ADME, organism-based
Rattus norvegicus = assay: AUC in 50 mg/kg cyclosporin A pretreated Wistar rat at 27+/-2 MBq, iv; assay type: ADME, organism-based, Plasma; set-up: dose 50 mg/kg, route intravenous
In short: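 Male Wistar rats with a femoral arterial cannula placed under isoflurane. Saline or cyclosporin A (50 mg/kg, commercial solution) given via tail vein, then the [11C] tracer via penile vein. Dynamic microPET over the brain for 76 min, with 14 arterial samples to 60 min. Plasma counted in a γ counter. AUC of whole-brain or plasma SUV over 0-60 min.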

[20] = Biodistribution in 50 mg/kg cyclosporin A pretreated Wistar rat cingulate cortex at 27+/-2 MBq, iv after 80 mins; assay type: ADME, organism-based; set-up: dose 50 mg/kg, route intravenous; in short: as §2
[21] = Biodistribution in Wistar rat parietal/temporal/occipital cortex at 40+/-4 MBq, iv after 80 mins; assay type: ADME, organism-based; in short: as §1
[22] = Biodistribution in Wistar rat cingulate cortex at 40+/-4 MBq, iv after 80 mins; assay type: ADME, organism-based; in short: as §1
Spleen = assay: Biodistribution in Wistar rat spleen at 40+/-4 MBq, iv after 80 mins; assay type: ADME, organism-based

- SUV (Kidney): 1.45
- SUV [1]: 1.06
- SUV [2]: 0.78
- SUV [3]: 0.41
- SUV (Brain [4]): 2.17
- SUV (Liver [5]): 3.27
- SUV (Duodenum [6]): 2.74
- SUV (Muscle tissue): 0.26
- SUV (Plasma): 0.32
- SUV [7]: 0.18
- SUV [8]: 0.36
- SUV [9]: 0.31
- SUV (Brain [10]): 0.88
- SUV (Hippocampus [11]): 0.86
- SUV (Liver [12]): 2.67
- SUV (Cerebellum [13]): 0.99
- SUV (Hippocampus [14]): 0.3
- SUV [15]: 0.16
- SUV (Pons): 1.28
- SUV [16]: 0.36
- SUV [17]: 0.33
- SUV (Duodenum [18]): 2.58
- SUV (Cerebellum [19]): 0.5
- AUC (Rattus norvegicus): 97%
- SUV [20]: 0.88
- SUV [21]: 0.36
- SUV [22]: 0.37
- SUV (Spleen): 1.64
Compound: COc1cc2c(cc1OC)CN(CCCC1CCCc3c(O[11CH3])cccc31)CC2 (stereo not drawn)
